Measured values taken from ChEMBL document CHEMBL1145087 (J Med Chem, 2003).

Legend:
Progesterone receptor [1] = target: T1, Progesterone receptor (Homo sapiens, UniProt P06401); assay: Agonistic activity against human progesterone receptor in T47D breast cancer cells; format: functional, cell-based
T1 sequence (P06401 whole entry): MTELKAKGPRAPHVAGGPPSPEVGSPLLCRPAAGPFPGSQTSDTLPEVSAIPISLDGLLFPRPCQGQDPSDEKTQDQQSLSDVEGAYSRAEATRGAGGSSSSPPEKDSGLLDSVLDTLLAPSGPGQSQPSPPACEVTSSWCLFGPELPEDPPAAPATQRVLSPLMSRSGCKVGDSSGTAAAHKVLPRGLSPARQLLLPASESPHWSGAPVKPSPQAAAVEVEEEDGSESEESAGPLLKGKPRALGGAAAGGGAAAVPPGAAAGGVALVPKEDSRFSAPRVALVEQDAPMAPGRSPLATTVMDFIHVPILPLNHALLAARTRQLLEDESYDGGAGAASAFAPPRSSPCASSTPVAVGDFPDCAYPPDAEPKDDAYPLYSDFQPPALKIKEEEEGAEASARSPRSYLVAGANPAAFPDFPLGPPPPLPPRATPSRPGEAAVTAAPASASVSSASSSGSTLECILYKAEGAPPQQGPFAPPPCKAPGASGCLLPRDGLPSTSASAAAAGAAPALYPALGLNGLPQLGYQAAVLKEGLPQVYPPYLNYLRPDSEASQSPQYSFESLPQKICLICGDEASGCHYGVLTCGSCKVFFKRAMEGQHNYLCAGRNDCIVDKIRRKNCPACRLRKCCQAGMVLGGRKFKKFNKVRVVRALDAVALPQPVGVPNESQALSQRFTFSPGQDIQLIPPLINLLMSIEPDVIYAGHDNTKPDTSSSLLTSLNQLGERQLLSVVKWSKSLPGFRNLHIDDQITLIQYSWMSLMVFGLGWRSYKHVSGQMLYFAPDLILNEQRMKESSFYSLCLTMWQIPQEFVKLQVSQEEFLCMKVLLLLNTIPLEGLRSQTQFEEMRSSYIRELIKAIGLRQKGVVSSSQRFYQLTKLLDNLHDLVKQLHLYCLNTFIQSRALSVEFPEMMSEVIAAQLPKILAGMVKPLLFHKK

[2] = target: T2, Progesterone receptor (Homo sapiens) (UniProt P06401); assay: Percent agonistic effect towards human progesterone receptor in T47D breast cancer cells; format: functional, cell-based
T2 sequence (whole entry): T1 sequence (P06401 whole entry)

Progesterone receptor [3] = target: T1, Progesterone receptor; assay: Agonistic activity against human progesterone receptor in CV-1 cells; format: functional, cell-based
[4] = target: T2, Progesterone receptor (Homo sapiens); assay: Percent agonistic effect towards human progesterone receptor in CV-1 cells; format: functional, cell-based
Progesterone receptor [5] = target: T1, Progesterone receptor; assay: Binding affinity towards human progesterone receptor A isoform using progesterone as radioligand
Glucocorticoid receptor [6] = target: T3, Glucocorticoid receptor (Homo sapiens, UniProt P04150); assay: Inhibition of Dexamethasone binding to human glucocorticoid receptor expressed in baculovirus […] cells
T3 sequence (P04150 whole entry): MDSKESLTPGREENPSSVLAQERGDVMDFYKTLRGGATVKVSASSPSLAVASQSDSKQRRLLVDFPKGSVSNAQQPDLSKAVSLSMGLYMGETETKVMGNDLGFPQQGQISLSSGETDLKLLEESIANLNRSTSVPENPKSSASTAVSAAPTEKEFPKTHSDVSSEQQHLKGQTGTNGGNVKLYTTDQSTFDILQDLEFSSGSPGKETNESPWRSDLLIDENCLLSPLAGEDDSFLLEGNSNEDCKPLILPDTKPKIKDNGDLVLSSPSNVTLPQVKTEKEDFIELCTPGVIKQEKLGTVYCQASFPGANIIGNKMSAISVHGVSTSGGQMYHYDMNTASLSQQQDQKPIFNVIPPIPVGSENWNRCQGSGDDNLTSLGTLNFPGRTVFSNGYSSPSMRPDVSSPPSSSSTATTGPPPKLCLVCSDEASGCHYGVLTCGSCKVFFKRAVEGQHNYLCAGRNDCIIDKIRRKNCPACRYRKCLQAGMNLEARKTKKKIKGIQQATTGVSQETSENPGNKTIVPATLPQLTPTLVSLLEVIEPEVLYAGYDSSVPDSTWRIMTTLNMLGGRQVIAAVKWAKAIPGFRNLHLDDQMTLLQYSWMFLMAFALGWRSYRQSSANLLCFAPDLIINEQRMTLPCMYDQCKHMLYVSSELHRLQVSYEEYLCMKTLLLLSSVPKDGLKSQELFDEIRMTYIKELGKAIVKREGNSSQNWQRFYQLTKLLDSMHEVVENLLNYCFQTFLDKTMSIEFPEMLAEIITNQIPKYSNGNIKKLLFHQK

Homo sapiens [7] = species: Homo sapiens; assay: Relative potency for human androgen and progesterone receptors
Homo sapiens [8] = species: Homo sapiens; assay: Relative potency for human estrogen and progesterone receptors
Homo sapiens [9] = species: Homo sapiens; assay: Relative potency for human glucocorticoid and progesterone receptors
Homo sapiens [10] = species: Homo sapiens; assay: Relative potency for human mineralocorticoid and progesterone receptors
Glucocorticoid receptor [11] = target: T3, Glucocorticoid receptor
Androgen receptor [12] = target: T4, Androgen receptor (Homo sapiens, UniProt P10275); assay: biochemical
T4 sequence (P10275 whole entry): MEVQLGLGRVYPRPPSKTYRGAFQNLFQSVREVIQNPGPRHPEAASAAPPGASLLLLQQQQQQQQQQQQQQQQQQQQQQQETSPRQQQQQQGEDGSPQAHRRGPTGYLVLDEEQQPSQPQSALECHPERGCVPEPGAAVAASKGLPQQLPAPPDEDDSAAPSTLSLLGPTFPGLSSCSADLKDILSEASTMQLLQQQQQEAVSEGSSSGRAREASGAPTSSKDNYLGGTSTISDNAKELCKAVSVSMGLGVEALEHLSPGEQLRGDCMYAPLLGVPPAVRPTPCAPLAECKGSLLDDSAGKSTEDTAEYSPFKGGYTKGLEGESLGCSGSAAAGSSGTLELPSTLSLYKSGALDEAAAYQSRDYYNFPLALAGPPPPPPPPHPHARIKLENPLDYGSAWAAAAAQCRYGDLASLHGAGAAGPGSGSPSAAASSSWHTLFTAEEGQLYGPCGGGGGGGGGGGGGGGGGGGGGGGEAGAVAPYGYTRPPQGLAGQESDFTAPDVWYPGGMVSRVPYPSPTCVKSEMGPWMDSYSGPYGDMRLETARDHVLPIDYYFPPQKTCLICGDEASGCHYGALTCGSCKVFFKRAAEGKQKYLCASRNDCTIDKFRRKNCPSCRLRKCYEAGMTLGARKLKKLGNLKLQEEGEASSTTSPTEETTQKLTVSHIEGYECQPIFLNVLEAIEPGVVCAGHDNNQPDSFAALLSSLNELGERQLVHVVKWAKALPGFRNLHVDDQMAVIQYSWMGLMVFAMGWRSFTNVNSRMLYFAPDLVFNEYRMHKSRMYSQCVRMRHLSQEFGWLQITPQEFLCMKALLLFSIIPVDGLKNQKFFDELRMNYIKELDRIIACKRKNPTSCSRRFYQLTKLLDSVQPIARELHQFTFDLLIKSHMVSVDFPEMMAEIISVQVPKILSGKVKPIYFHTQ

Androgen receptor [13] = target: T4, Androgen receptor
Estrogen receptor [14] = target: T5, Estrogen receptor (Homo sapiens, UniProt Q92731+P03372); assay: Antagonistic efficacy against human estrogen receptor; format: functional
Outline: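 Cotransfection LUC reporter assay for hER. Antagonist efficacy is the % maximal inhibition of a standard agonist (estradiol is the reference agonist for hER) applied at its EC50.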

Estrogen receptor [15] = target: T5, Estrogen receptor

| SMILES | EC50 (Progesterone receptor [1]) [nM] | Efficacy [2] [%] | EC50 (Progesterone receptor [3]) [nM] | Efficacy [4] [%] | Ki (Progesterone receptor [5]) [nM] | Ki (Glucocorticoid receptor [6]) [nM] | Ratio (Homo sapiens [7]) | Ratio (Homo sapiens [8]) | Ratio (Homo sapiens [9]) | Ratio (Homo sapiens [10]) | IC50 (Glucocorticoid receptor [11]) [nM] | Ki (Androgen receptor [12]) [nM] | IC50 (Androgen receptor [13]) [nM] | Efficacy (Estrogen receptor [14]) [%] | IC50 (Estrogen receptor [15]) [nM] |
| --- | --- | --- | --- | --- | --- | --- | --- | --- | --- | --- | --- | --- | --- | --- | --- |
| CC1=CC(C)(C)Nc2ccc3c(c21)/C(=C/c1ccccc1OC(F)(F)F)Oc1ccc(F)cc1-3 | 190 | 56 | 11 | 136 | 6.4 |  |  |  |  |  |  |  |  |  |  |
| CCCc1ccccc1/C=C1\Oc2ccc(F)cc2-c2ccc3c(c21)C(C)=CC(C)(C)N3 | 59 | 46 | 4.5 | 123 | 1.6 |  |  |  |  |  |  |  |  |  |  |
| CC1=CC(C)(C)Nc2ccc3c(c21)/C(=C/c1ccccc1C(F)(F)F)Oc1ccc(F)cc1-3 | 161 | 56 | 14 | 127 | 45.5 |  |  |  |  |  |  |  |  |  |  |
| COc1ccccc1/C=C1\Oc2ccc(F)cc2-c2ccc3c(c21)C(C)=CC(C)(C)N3 | 8 | 40 |  | 154 | 3.8 | 277 | > 1000 | > 1000 | 97 | > 1000 | 90 | 439 |  | 34 | 1885 |
| CC1=CC(C)(C)Nc2ccc3c(c21)/C(=C/c1ccccc1C#N)Oc1ccc(F)cc1-3 | 97 | 62 | 11 | 78 | 11.4 |  |  |  |  |  |  |  |  |  |  |
| CC1=CC(C)(C)Nc2ccc3c(c21)/C(=C/c1ccccc1C(C)C)Oc1ccc(F)cc1-3 | 54 | 43 | 4 | 156 | 1.9 |  |  |  |  |  |  |  |  |  |  |
| CC1=CC(C)(C)Nc2ccc3c(c21)/C(=C/c1ccccc1Cl)Oc1ccc(F)cc1-3 |  |  |  | 146 | 22.4 |  |  |  |  |  |  |  |  |  |  |
| CC1=CC(C)(C)Nc2ccc3c(c21)/C(=C/c1ccccc1Br)Oc1ccc(F)cc1-3 | 50 | 37 | 9 | 147 | 16.4 |  |  |  |  |  |  |  |  |  |  |
| CC1=CC(C)(C)Nc2ccc3c(c21)/C(=C/c1ncccc1C)Oc1ccc(F)cc1-3 | 12 | 49 | 4.5 | 125 | 0.42 | 874 |  | > 1000 |  | > 1000 | 188 | > 1000 | 203 |  |  |

More lines, in order of falling EC50 (Progesterone receptor [1]), values ahead:

| EC50 (Progesterone receptor [1]) [nM] | Efficacy [2] [%] | EC50 (Progesterone receptor [3]) [nM] | Efficacy [4] [%] | Ki (Progesterone receptor [5]) [nM] | Ki (Glucocorticoid receptor [6]) [nM] | Ratio (Homo sapiens [7]) | Ratio (Homo sapiens [8]) | Ratio (Homo sapiens [9]) | Ratio (Homo sapiens [10]) | IC50 (Glucocorticoid receptor [11]) [nM] | Ki (Androgen receptor [12]) [nM] | IC50 (Androgen receptor [13]) [nM] | SMILES | Efficacy (Estrogen receptor [14]) [%] | IC50 (Estrogen receptor [15]) [nM] |
| --- | --- | --- | --- | --- | --- | --- | --- | --- | --- | --- | --- | --- | --- | --- | --- |
| 48 | 72 | 11 | 107 | 2.6 |  |  |  |  |  |  |  |  | CC1=CC(C)(C)Nc2ccc3c(c21)/C(=C/c1ccccc1C=O)Oc1ccc(F)cc1-3 |  |  |
| 44 | 40 | 15 | 50 | 9.2 |  |  |  |  |  |  |  |  | CC1=CC(C)(C)Nc2ccc3c(c21)/C(=C/c1ccccn1)Oc1ccc(F)cc1-3 |  |  |
| 41 | 53 | 6.2 | 132 | 0.59 | 386 | > 1000 | > 1000 | 139 | > 1000 | 860 | > 1000 |  | CSc1ccccc1/C=C1\Oc2ccc(F)cc2-c2ccc3c(c21)C(C)=CC(C)(C)N3 |  |  |
| 29 | 47 |  | 190 | 0.62 |  |  |  |  |  |  |  |  | CC1=CC(C)(C)Nc2ccc3c(c21)/C(=C/c1ccccc1F)Oc1ccc(F)cc1-3 |  |  |
| 28 | 45 |  |  |  |  |  |  |  |  |  |  |  | CC1=CC(C)(C)Nc2ccc3c(c21)/C(=C/c1ccccc1C)Oc1ccccc1-3 |  |  |
| 28 | 55 |  | 176 | 0.62 | 207 | 121 | > 1000 | 387 | > 1000 | 2050 | > 1000 | 640 | CC1=CC(C)(C)Nc2ccc3c(c21)/C(=C/c1ccccc1)Oc1ccc(F)cc1-3 |  |  |
| 26 | 59 | 2.7 | 172 | 1.2 | 493 | 556 | > 1000 | 119 | > 1000 | 320 | 819 | 1500 | CC1=CC(C)(C)Nc2ccc3c(c21)/C(=C/c1ccccc1N(C)C)Oc1ccc(F)cc1-3 |  |  |
| 19 | 49 | 3.6 | 178 | 0.55 | 236 | 228 | > 1000 | 181 | > 1000 | 650 | > 1000 | 820 | CC1=CC(C)(C)Nc2ccc3c(c21)/C(=C/c1ccccc1C)Oc1ccc(F)cc1-3 |  |  |
| 18 | 51 | 2.7 | 170 | 5.5 |  |  |  |  |  |  |  |  | CC1=CC(C)(C)Nc2ccc3c(c21)/C(=C/c1cccc(F)c1)Oc1c(F)cccc1-3 |  |  |
| 8 | 36 | 4 | 175 | 0.71 |  |  |  |  |  |  |  |  | CC1=CC(C)(C)Nc2ccc3c(c21)/C(=C/c1ccc(F)cc1)Oc1c(F)cccc1-3 |  |  |
| 4.9 | 49 | 5.8 | 105 | 1.5 |  |  |  |  |  |  |  |  | CC1=CC(C)(C)Nc2ccc3c(c21)/C(=C/c1ccncc1)Oc1ccc(F)cc1-3 |  |  |
